Assay outcomes as filed in PubChem BioAssay.
hERG rescue = compounds protecting human hERG from proarrhythmic drug block | Q12809 | CHO-hERG, FluxOR thallium flux, dofetilide IC70 present | activation (rescue from dofetilide block), less the hit threshold, % at 10 µM | 310,000 compounds, 0.51% hits;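 active = activation above the mean of controls blocked by dofetilide plus 5 SD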;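 note: thallium influx through hERG after potassium depolarization seen as dye fluorescence rise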
KCNK3 inh = human KCNK3 channel inhibition, primary screen; O14649; CHO-KCNK3 thallium flux, FluxOR fluorescence; stronger effect = lower value; B-score at 10 µM; 340,000 compounds, 0.84% hits; AID 602410;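 active = B-score under library mean minus 4 SD, starting fluorescence ratio at most library mean plus 5 SD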;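 note: more negative B-score means stronger inhibition of thallium flux through KCNK3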
KCNQ1 inh = inhibitors of human KCNQ1 potassium channel. 310,000 compounds, 1.3% hits. CHO-K1 KCNQ1, FluxOR thallium flux fluorescence; stronger effect = higher value. AID 2642. B-score at 10 µM;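 active = compounds whose thallium flux B-score, printed positive for inhibition, exceeds three library SD while starting fluorescence stays within three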;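 note: channel opened by potassium depolarization with thallium stimulus after 20 min compound exposure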
KCNQ1 act = potentiates or activates the human KCNQ1 potassium channel. P51787. CHO-K1 KCNQ1, thallium flux FluxOR fluorescence; stronger effect = higher value. B-score at 10 µM. 310,000 compounds, 0.35% hits. AID 2648;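 active = fluorescence ratio B-score, a plate-corrected score, at least three library SD, with initial intensity B-score within 5 SD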
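Assay system: CHO-K1 cells stably expressing KCNQ1; Medium: assay buffer with matched DMSO; Also added: K+/Tl+ depolarizing stimulus; Dosing: single dose; Timing: dye 90 min, compound 20 min, room temperature; Measured by: kinetic FluxOR thallium fluorescence, 10-s 1-Hz baseline, 110-s post-stimulus read; Read-out: peak-minus-minimum fluorescence over initial fluorescence, negative-control normalized, B-scored.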
KCNK9 block = human KCNK9 channel inhibition; B-score at 10 µM; 310,000 compounds, 1.2% hits; HEK293 KCNK9, FluxOR thallium flux fluorescence; stronger effect = lower value; AID 488922;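 active = ratio B-score over 3 SD below the library mean, with starting fluorescence within 5 SD of its mean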;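 note: negative B-score means less thallium flux so channel inhibition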
Kir21 inh = inhibitors of mouse Kir2.1 inward-rectifier potassium channel | P35561 | HEK293-Kir2.1, FluxOR thallium flux fluorescence; stronger effect = lower value | B-score at 10 µM | 310,000 compounds, 0.85% hits | AID 1672;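 active = fluorescence ratio B-score at or below minus 3 SD of library scores, with starting-brightness B-score within 2 SD, cut at about -4.2 in these data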;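 note: channel flux triggered by added potassium and thallium sulfate stimulus; B-score of peak minus minimum fluorescence over baseline after thallium stimulus; more negative B-score means stronger Kir2.1 block with less thallium influx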
Active calls of the source: *; i = inactive; · = no result shown; ! = not confirmed by another sample. Compounds with a hit are over-represented: about 3.8% of the library has one in this group of screens.

SMILES | hERG rescue | KCNK3 inh | KCNQ1 inh | KCNQ1 act | KCNK9 block | Kir21 inh
CCOc1ccccc1NC(=O)c1cccc(NC(=O)C(C)C)c1 | -16.8 | i | i | i | i | -0.62
COc1ccc(F)cc1S(=O)(=O)N1CCN(c2ccccn2)CC1 | -3.8 | i | i | i | i | -0.89
O=C(c1ccc(O)cc1)c1ccc(O)cc1O | -16.2 | i | i | i | i | 1.04
Cc1ccc(NCCC(=O)c2cccc([N+](=O)[O-])c2)cc1 | -10.6 | i | 9* | i | i | 0.7
Cc1ccc(NC(=O)CN(C)C(=O)c2cccc(S(=O)(=O)NCc3ccco3)c2)cc1 | · | i | · | · | · | ·
CCCCc1c(C)[nH]c(C(=O)OCC)c1C | 5.3* | i | i | i | i | 0.01
CCOc1cc(CNC2CCCC2)ccc1OCc1ccccc1Cl | -20.6 | i | i | i | i | -4.44*
CC(=O)c1cccc(NC(=O)c2cccc(NC(=O)c3ccco3)c2)c1 | -8.2 | i | i | i | i | 1.79
CC(=O)Nc1ccc(NC(=O)C(C)OC(=O)CC23CC4CC(CC(Br)(C4)C2)C3)cc1 (stereo not given) | · | i | · | · | · | ·
O=c1[nH]c(SCc2nc3ccccc3c(=O)n2-c2ccccc2C(F)(F)F)nc2ccccc12 | -12.8 | i | i | i | -6.62* | -1.09
OC(CNCc1ccccc1)Cn1ccc2ccccc21 (stereo not given) | -3.8 | i | i | i | i | -5.15*
Cc1ccc(CNC(=O)CCS(=O)(=O)c2cccc3nsnc23)cc1 | 4.9* | i | i | i | i | 0
COc1ccccc1NC(=O)C(C)OC(=O)CCC1CCCCC1 (stereo not given) | -15.5 | -8.87* | i | i | i | -2.41
CCC(C(=O)OC(C)C(=O)Nc1ccc(Cl)cn1)c1ccccc1 (stereo not given) | -7.3 | i | i | i | i | -5.77*
C[C@H](NC(=O)c1ncn(Cc2ccccc2)c1C(=O)N[C@@H](C)c1ccccc1)c1ccccc1 | · | i | · | · | · | ·
O=[N+]([O-])c1ccc2[nH]c(=S)sc2c1 | · | i | · | · | · | ·
CON/C=N/C(=S)Nc1ncc(C(F)(F)F)cc1Cl | 14.8* | i | i | 51* | i | 0.16
CCOc1cccc(-c2c(C(=O)N/N=C/c3ccncc3)nnn2-c2nonc2N)c1 | -10.2 | i | i | i | i | 0.68
c1ccc(CC2CCN(Cc3ccccn3)CC2)cc1 | -8.0 | i | i | i | i | 0.92
COc1ccc(C(=O)Nc2nnc(Cc3ccccc3)s2)c(OC)c1 | -4.2 | i | i | i | i | -0.04
COc1ccc(C(OCC(O)CN(C)C2CCCCC2)c2ccc(OC)cc2)cc1 (stereo not given) | -10.8 | i | i | i | i | -2.37
Cn1cc(Cl)c(C(=O)OCC(=O)c2ccccc2)n1 | -11.6 | i | i | i | i | 0.66
COc1cccc(CNCCO)c1OCc1ccccc1Cl | -3.6 | i | i | i | i | -1.34
O=C(O)CC1(CC(=O)NCc2ccc(C(F)(F)F)cc2)CCCCC1 | -9.1 | i | i | i | i | -0.45
COc1ccc(CCC(C)NCc2ccc(Cl)c(Cl)c2)cc1 (stereo not given) | -16.5 | i | i | i | i | -4.47*
SMILES | hERG rescue | KCNK3 inh | KCNQ1 inh | KCNQ1 act | KCNK9 block | Kir21 inh
CCOC(=O)C(=Cc1cc(=O)c(OC)co1)C(=O)OCC | -1.1 | i | i | 10* | i | -7.35*
CCc1ccc(NC(=O)CCC(=O)c2ccccc2)cc1 | -1.8 | i | i | i | i | -10.9
COCCNC(=O)C(c1ccncc1)N(C(=O)Cn1nnc2ccccc21)c1ccc(OC)cc1 (stereo not given) | 5.0* | i | i | i | i | -0.88
CCN(CC)C1CCN(C(=O)c2ccc(OC3CCN(Cc4ccccn4)CC3)cc2)C1 (stereo not given) | -5.4 | i | i | i | i | 0.01
COc1cc(Cl)c(C)cc1NC(=O)CSc1sc2c(O)cc(=O)[nH]c2c1C#N | 4.7* | i | i | i | i | 0.95
Cc1c(C(=O)NCC2COc3ccccc3O2)oc2ccc(S(=O)(=O)N(C)C3CCCCC3)cc12 (stereo not given) | -12.2 | i | 6* | i | i | 0.76
O=C(O)C(Cc1ccccc1)n1c(=S)[nH]c2ccccc2c1=O (stereo not given) | -0.2 | i | i | i | i | 0.37
Cc1ccc(/C=N/Nc2ncc(Cl)cc2Cl)s1 | -23.1 | i | 7* | i | i | 1.87
COC(=O)Cn1c2c(c3cc(C)ccc31)CCCC2NC(C)c1ccccc1 (stereo not given) | 4.9* | i | i | i | i | -1.81
CCOc1cc(CNCCCN2CCOCC2)ccc1OCC(=O)NC(C)(C)C | -5.6 | i | i | 9* | i | -1.39
CCOc1ccc(N=Nc2cc(C(C)C)ccc2O)cc1 | 9.1* | i | i | i | i | 1.62
COc1ccc(C(=O)CCC(=O)N2CCN(c3ccc(C)cc3)C(C)C2)cc1 (stereo not given) | -7.7 | i | i | i | i | -0.83
COc1ccc(OC)c(NC(=O)c2[nH]c(C)c(C(C)=O)c2C)c1 | -12.6 | i | i | i | i | 0.98
CC1=C(OC(=O)C(C)(C)C)C(C)(C)C(c2ccccc2)OC1=O (stereo not given) | -12.1 | i | i | i | i | 1.53
O=C(Nc1cc(Oc2ccc(Cl)cc2)cc([N+](=O)[O-])c1)c1ccco1 | -10.6 | i | i | i | -6.99* | 0.79
COCCN(C(=O)C1CC(=O)N(Cc2ccccc2)C1)c1nc(-c2ccc([N+](=O)[O-])cc2)cs1 (stereo not given) | · | i | · | · | · | ·
O=C(NCCN1CCOCC1)c1ccc(/C=C2\Sc3ccccc3N(Cc3ccccc3F)C2=O)cc1 | -18.6 | i | 11* | i | i | -0.08
C=CCN(c1ccccc1C(=O)NCC(=O)O)S(=O)(=O)c1ccccc1C | -11.1 | i | i | i | i | -1.07
Cc1cccc(C)c1NC(=O)COC(=O)CCC(=O)c1cccs1 | -5.3 | i | i | i | i | 0
c1ccc(NC2=NCCN2CCC2CCCCC2)cc1 | -3.1 | i | i | i | i | 0.94
CCNC(=S)N1CCN(Cc2ccc3c(c2)OCO3)CC1 | -6.4 | i | i | i | i | 1.71
CCCCn1c(N)c(N(CC(C)C)C(=O)CSCc2cccc(C)c2)c(=O)[nH]c1=O | -20.1 | i | i | i | i | -0.23
Cc1c(C(Nc2ccccn2)c2ccc(Cl)cc2)c(=O)n(-c2ccccc2)n1C (stereo not given) | -17.0 | i | i | i | -6.62* | 0.18
CCC(C(=O)NC1CCCC1)N(Cc1ccco1)C(=O)CNS(=O)(=O)c1ccccc1 (stereo not given) | -7.0 | i | i | i | i | 1.2
